# This is a sample that favours compounds with a hit; in the whole collection about 2.4% have one here.
# Apaf1 inhib = human Apaf-1 inhibition; inhibition, % at 20 µM; actives 0.71% (n = 330,000); O14727; reconstituted apoptosome caspase-3 activity, DEVD-Rh110 fluorescence; active means inhibition of at least 40% at 20 µM;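 further: plate controls were DMSO wells for no effect and DEVD-CHO caspase inhibitor wells for full effect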
#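 System: reconstituted apoptosome with Apaf-1, cytochrome c, caspase-9, procaspase-3, dATP; Signal: Rh110 fluorescence intensity; Schedule: 30 min compound preincubation, 50 min activation, room temperature; Reagent: cytochrome c trigger plus (Z-DEVD)2-Rh110 caspase-3 substrate.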
# UBC13 inh = human UBC13 polyubiquitination inhibition; actives 0.47% (n = 330,000); AID 485273; P61088; inhibition, % at 20 µM; UBC13 polyubiquitin chain formation, TR-FRET; in the data active means inhibition above about 45%, passing the limit was not always enough
# TMEM16A act = activates or potentiates the mouse TMEM16A chloride channel | Q8BHY3 | HEK293 TMEM16A/YFP-H148Q/I152L, iodide quench fluorescence; hits give low values | B-score at 10 µM | actives 0.3% (n = 340,000) | AID 623877;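 active means fluorescence-ratio B-score plate-corrected deviation score at least 3 library SD below zero, with starting fluorescence score within 5 deviations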;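 further: channel opened by trigger with iodide after compound preincubation; score built on the fluorescence ratio of max minus min over baseline; more negative score means more quench and so TMEM16A activation or potentiation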
# DNA FID counter = fluorescent intercalator displacement, NS3 helicase counter-screen; DNA fluorescent intercalator displacement, fluorescence; inhibition, % at 7.9 µM; actives 0.17% (n = 290,000); AID 1845; in the data active means inhibition above about 37%;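 further: 0% = vehicle and 100% = reference compound; higher means more ethidium bromide displaced from hairpin DNA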
# TMEM16A inh = inhibitors of mouse TMEM16A calcium-activated chloride channel; HEK293 TMEM16A/YFP iodide influx fluorescence, ionomycin; normalized B-score (activity score, 25-100; higher = stronger inhibition) at 10 µM; actives 1.2% (n = 310,000); AID 588511;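 active means ratio plate-corrected score three or more library SD toward inhibition, starting fluorescence score within five deviations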;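 further: score derived from kinetic fluorescence span divided by baseline fluorescence per well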
# TMEM16A reconf = TMEM16A (mouse) chloride channel inhibition, re-confirmation. shares compounds with TMEM16A inh. HEK293 TMEM16A/YFP-H148Q, iodide quench fluorescence; ionomycin added to raise cell calcium. inhibition, % at 10 µM. actives 39% (n = 2,300);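 active means mean duplicate percent inhibition, scaled so buffer wells are 0 and the reference blocker 100, over three buffer SD above buffer mean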
# TMEM16A Ca cntr = counter-screen for TMEM16A inhibitors: effect on calcium mobilization | shares compounds with TMEM16A inh | TMEM16A/YFP HEK293, Fluo4 calcium mobilization | calcium response (% of ionomycin), % at 10 µM | actives 2% (n = 2,300) | AID 652231;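 active means duplicate-averaged calcium signal over 20% of the ionomycin maximum, relative to buffer baseline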;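 further: each well's signal is peak minus trough fluorescence divided by its pre-addition baseline; 0% = buffer wells and 100% = ionomycin wells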
# Parental YFP cnt = acts in parental YFP-HEK293 cells lacking TMEM16A, counter-screen; shares compounds with TMEM16A inh; iodide YFP quench, ionomycin; YFP ratio F(max-min)/F0 at 10 µM; 2,300 tested, under 10 active;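 active means yellow fluorescent protein signal ratio exceeding the buffer control mean by over 5 SD of those controls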;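 further: ratio is mean of duplicate wells from kinetic YFP trace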
# ClC-1 inh = selectivity of TMEM16A inhibitors: inhibition of rat ClC-1 chloride channel | shares compounds with TMEM16A inh | CHO ClC-1-YFP, iodide influx fluorescence quench; iodide control reads 0, buffer control 100 | ratio percent, % at 10 µM | 2,300 tested, under 10 active;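 active means duplicate-mean ratio percent above the mean of iodide-only control wells, which defines zero, plus 5 of their SD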;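 further: higher percent means stronger block of ClC-1 iodide influx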
# Active calls of the source: *; i = inactive; . = no result shown; ! = not active in a repeat.
SMILES,Apaf1 inhib,UBC13 inh,TMEM16A act,DNA FID counter,TMEM16A inh,TMEM16A reconf,TMEM16A Ca cntr,Parental YFP cnt,ClC-1 inh
CCc1nc2ccccc2c(C(=O)Nc2ccc(C)cc2)c1C,7.1,-5.2,i,-6.0,i,.,.,.,.
Cc1nnc(SCC(=O)Nc2cccc([N+](=O)[O-])c2)n1CC1CCCO1 (stereo not drawn),-2.5,-7.0,i,-3.5,i,.,.,.,.
CCN(CC)CCc1nc(-c2ccccc2)no1,-12.1,14.4,i,.,i,.,.,.,.
CSCC[C@H](NC(=O)OC(C)(C)C)c1nnc(SCc2ccc(F)cc2)o1,3.7,-0.5,i,-25.7,100*,i,i,-0.939,-3.0
CCOC(=O)N1CCN(C(=O)C2CCCN(Cc3nc(-c4ccc(Cl)cc4)oc3C)C2)CC1 (stereo not drawn),11.7,-1.5,i,5.8,25*,i,i,-0.985,-7.5
CCN(CC)C(=O)CSc1nnnn1-c1ccc(F)c(Cl)c1,-1.7,4.9,i,-9.1,i,.,.,.,.
Cc1ccc(-n2nc3c(=O)n(CC(=O)NC4CCCCCC4)nc(C)c3c2C)cc1,4.7,4.1,i,-34.3,i,.,.,.,.
COc1ccc(CCN2C(=O)CSC2=Nc2ccc(C(C)C)cc2)cc1OC,15.5,1.9,i,-22.0,100*,53.0%*,i,-0.936,-28.0
CCOC(=O)N1CCC(=C2c3ccc(Cl)cc3CCc3cccnc32)CC1,28.7,1.4,i,-43.6,25*,i,i,-1.12,-15.5
COc1ccc(-c2cc(C(F)(F)F)nc(N3CCOCC3)n2)cc1,8.6,25.2,i,-1.0,i,.,.,.,.
COC(=O)c1cc(NC(=O)C(C)c2ccc(CC(C)C)cc2)ccc1O (stereo not drawn),26.7,-0.3,i,7.2,25*,21.5%*,i,-0.94,-9.0
COc1ccc(C(=O)NNC(=O)CN2CCC(n3nnc4cc(F)ccc43)CC2)cc1,-10.9,-3.2,i,3.4,i,.,.,.,.
CN(CC(=O)Nc1cccc2ccccc12)C(=O)c1cccc(S(=O)(=O)N(C)C)c1,-13.7,6.6,i,-13.7,i,.,.,.,.
CCc1nc(N2CCN(C(=O)CCl)CC2)c2c3c(sc2n1)CC(C)CC3 (stereo not drawn),18.9,31.2,i,-23.9,i,.,.,.,.
CC(NC(=S)NC1CCCCC1)c1ccc(C(C)(C)C)cc1 (stereo not drawn),7.4,-7.9,i,-27.8,25*,i,i,-0.777,2.5
N#C/C(=N\Nc1ccc(Cl)cc1)C(=N)N1CCCCC1,-0.6,-6.6,i,13.9,i,.,.,.,.
Cc1ccccc1NC(=O)C1CCCN1S(=O)(=O)c1ccc2c(c1)n(C)c(=O)c(=O)n2C (stereo not drawn),7.2,2.4,i,-5.7,25*,i,i,-1.13,5.0
CCOP(=O)(c1ccc(N(C)C)cc1)C(O)c1ccccc1OC (stereo not drawn),-6.1,4.5,i,-7.3,100*,i,i,-1.16,-11.5
N#Cc1nc(N2CCCC2)nc(N2CCCC2)n1,0.2,7.7,i,-0.2,100*,22.0%*,i,-0.92,0.0
Cc1cc(OCc2nnc(SCC(=O)O)n2-c2ccccc2)ccc1Cl,-0.6,-5.0,i,-26.4,i,.,.,.,.
O=C1Cc2cc(S(=O)(=O)N3CCCCC3)ccc2N1,8.7,0.5,i,-6.9,i,.,.,.,.
O=C(NCc1cccnc1)C1CCN(S(=O)(=O)c2cc([N+](=O)[O-])ccc2Cl)CC1,2.5,0.9,i,.,.,.,.,.,.
Cc1nn(Cc2ccccc2)c(C)c1CNC(=O)[C@H](C)N=C1NS(=O)(=O)c2ccccc21,.,.,i,.,.,.,.,.,.
CC(=O)Oc1ccc(N2C(=O)C3C4C=CC(C5CC45)C3C2=O)cc1[N+](=O)[O-] (stereo not drawn),-1.6,-21.7,i,-1.7,i,.,.,.,.
CCc1cccc(OCC(=O)Nc2ccc(C)c(S(=O)(=O)N3CCCCCC3)c2)c1,21.8,-11.5,i,.,100*,i,i,-1.15,-4.5
SMILES,Apaf1 inhib,UBC13 inh,TMEM16A act,DNA FID counter,TMEM16A inh,TMEM16A reconf,TMEM16A Ca cntr,Parental YFP cnt,ClC-1 inh
O=C(NNC(=S)Nc1ccccc1)c1cc(Br)ccc1Cl,1.1,-9.9,i,-10.0,25*,17.5%*,i,-1,-8.5
COc1cccc(-c2cc3onc(-c4ccccc4)c3c(=O)n2C)c1,20.8,10.7,i,.,25*,i,i,-0.911,-19.0
O=C(CNC(=O)c1ccccc1)NCc1ccc(Cl)cc1,10.1,-7.4,i,-5.2,i,.,.,.,.
Cc1ccc(SCCNC(=S)Nc2ccc(C)c(C)c2)cc1,15.9,-2.9,i,-14.9,100*,25.5%*,i,-0.965,-9.5
N#C/C(=N\Nc1ccc(F)cc1)C(=O)C1CC1,1.8,-12.6,i,4.8,25*,26.0%*,i,-0.821,-13.5
CC(C)c1ccc(C(C)NC(=S)NC2CCCCC2)cc1 (stereo not drawn),15.8,4.8,i,-35.6,25*,25.5%*,i,-1.01,-2.0
CC(C#N)Sc1ccc(S(=O)(=O)N2CCCC2)cn1 (stereo not drawn),-2.5,-5.5,i,.,.,.,.,.,.
CCCc1cc(=O)[nH]c(SCC(=O)NCCC2=CCCCC2)n1,0.5,-6.4,i,-18.2,i,.,.,.,.
C[C@@H](C(=O)Nc1ccc2ccccc2c1)[C@H]1C[C@]1(C)[C@H](NC(=O)c1cnccn1)c1ccccc1,9.0,-4.4,i,-31.0,i,i,i,-1.16,-9.0
COc1ccc(C(=O)C2CCN(CC(=O)Nc3ccccc3F)CC2)cc1,9.8,-6.4,i,-6.0,25*,i,i,-0.905,-4.0
Cc1ccc(-c2nc(CS(=O)(=O)CC(=O)Nc3cc(F)ccc3F)c(C)o2)cc1,14.2,-0.4,i,-27.3,i,.,.,.,.
O=C(Nc1c2c(nn1-c1ccccc1)CS(=O)C2)c1ccc(Br)o1 (stereo not drawn),-8.0,3.7,i,-11.9,i,.,.,.,.
COc1ccc2cc(C(=O)NCc3ccccc3CN3CCCC3)ccc2c1,15.2,31.0,i,.,.,.,.,.,.
COCCn1c(SCc2cc(C(C)=O)ccc2OC)nc2cc(Cl)ccc2c1=O,-1.8,8.6,i,-0.2,i,.,.,.,.
